Test results: ChEMBL document CHEMBL4229342, “Synthesis of novel proxyphylline derivatives with dual Anti-Candida albicans and anticancer activity” (Eur J Med Chem, 2018)

Experiments:
Assay type in all cases: functional
CCRF-CEM [1] = test: Antiproliferative activity against human CCRF-CEM cells assessed as cell viability at 25 uM after 72 hrs by MTT assay; settings: read-out: Activity
Outline: (§1)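 MTT viability assay in CCRF-CEM and MCF-7 cells after 72 h exposure at 25, 50, 100 and 200 µM. Results are relative to control cells without inhibitor in 0.5% DMSO. Done in triplicate; values are means ± SD of three independent experiments.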

CCRF-CEM [2] = test: Antiproliferative activity against human CCRF-CEM cells assessed as cell viability at 50 uM after 72 hrs by MTT assay; settings: read-out: Activity; outline: as §1
CCRF-CEM [3] = test: Antiproliferative activity against human CCRF-CEM cells assessed as cell viability at 100 uM after 72 hrs by MTT assay; settings: read-out: Activity; outline: as §1
CCRF-CEM [4] = test: Antiproliferative activity against human CCRF-CEM cells assessed as cell viability at 200 uM after 72 hrs by MTT assay; settings: read-out: Activity; outline: as §1
MCF7 [5] = test: Antiproliferative activity against human MCF7 cells assessed as cell viability at 25 uM after 72 hrs by MTT assay; settings: MCF7, 72 h, read-out: Activity; outline: as §1
MCF7 [6] = test: Antiproliferative activity against human MCF7 cells assessed as cell viability at 50 uM after 72 hrs by MTT assay; settings: MCF7, 72 h, read-out: Activity; outline: as §1
MCF7 [7] = test: Antiproliferative activity against human MCF7 cells assessed as cell viability at 100 uM after 72 hrs by MTT assay; settings: MCF7, 72 h, read-out: Activity; outline: as §1
MCF7 [8] = test: Antiproliferative activity against human MCF7 cells assessed as cell viability at 200 uM after 72 hrs by MTT assay; settings: MCF7, 72 h, read-out: Activity; outline: as §1
Candida albicans [9] = test: Growth inhibition of Candida albicans ATCC 90028 at 16 ug/ml incubated for 18 hrs at 35 degC by broth microdilution method relative to control; settings: ATCC 90028, 18 h, read-out: GI
Candida albicans [10] = test: Growth inhibition of Candida albicans ATCC 90028 at 16 ug/ml incubated for 48 hrs at 35 degC by broth microdilution method relative to control; settings: ATCC 90028, 48 h, read-out: GI
Candida albicans [11] = test: Growth inhibition of Candida albicans ATCC 90028 at 8 ug/ml incubated for 18 hrs at 35 degC by broth microdilution method relative to control; settings: ATCC 90028, 18 h, read-out: GI
Candida albicans [12] = test: Growth inhibition of Candida albicans ATCC 90028 at 8 ug/ml incubated for 48 hrs at 35 degC by broth microdilution method relative to control; settings: ATCC 90028, 48 h, read-out: GI
Candida albicans [13] = test: Growth inhibition of Candida albicans ATCC 90028 at 4 ug/ml incubated for 18 hrs at 35 degC by broth microdilution method relative to control; settings: ATCC 90028, 18 h, read-out: GI
Candida albicans [14] = test: Growth inhibition of Candida albicans ATCC 90028 at 8 ug/ml incubated for 4 hrs at 35 degC by broth microdilution method relative to control; settings: ATCC 90028, 4 h, read-out: GI
Candida albicans [15] = test: Growth inhibition of Candida albicans ATCC 90028 at 2 ug/ml incubated for 18 hrs at 35 degC by broth microdilution method relative to control; settings: ATCC 90028, 18 h, read-out: GI
Candida albicans [16] = test: Growth inhibition of Candida albicans ATCC 90028 at 2 ug/ml incubated for 4 hrs at 35 degC by broth microdilution method relative to control; settings: ATCC 90028, 4 h, read-out: GI
Candida albicans [17] = test: Growth inhibition of Candida albicans ATCC 90028 at 1 ug/ml incubated for 18 hrs at 35 degC by broth microdilution method relative to control; settings: ATCC 90028, 18 h, read-out: GI
Candida albicans [18] = test: Growth inhibition of Candida albicans ATCC 90028 at 1 ug/ml incubated for 4 hrs at 35 degC by broth microdilution method relative to control; settings: ATCC 90028, 4 h, read-out: GI
Candida albicans [19] = test: Growth inhibition of Candida albicans ATCC 90028 at 0.5 ug/ml incubated for 18 hrs at 35 degC by broth microdilution method relative to control; settings: ATCC 90028, 18 h, read-out: GI
Candida albicans [20] = test: Growth inhibition of Candida albicans ATCC 90028 at 0.5 ug/ml incubated for 4 hrs at 35 degC by broth microdilution method relative to control; settings: ATCC 90028, 4 h, read-out: GI
Candida albicans [21] = test: Growth inhibition of Candida albicans ATCC 90028 at 0.25 ug/ml incubated for 18 hrs at 35 degC by broth microdilution method relative to control; settings: ATCC 90028, 18 h, read-out: GI
Candida albicans [22] = test: Growth inhibition of Candida albicans ATCC 90028 at 0.25 ug/ml incubated for 4 hrs at 35 degC by broth microdilution method relative to control; settings: ATCC 90028, 4 h, read-out: GI
Candida albicans [23] = test: Growth inhibition of Candida albicans ATCC 90028 at 0.125 ug/ml incubated for 18 hrs at 35 degC by broth microdilution method relative to control; settings: ATCC 90028, 18 h, read-out: GI
Candida albicans [24] = test: Growth inhibition of Candida albicans ATCC 90028 at 0.125 ug/ml incubated for 4 hrs at 35 degC by broth microdilution method relative to control; settings: ATCC 90028, 4 h, read-out: GI
Candida albicans [25] = test: Growth inhibition of Candida albicans ATCC 90028 at 0.0625 ug/ml incubated for 18 hrs at 35 degC by broth microdilution method relative to control; settings: ATCC 90028, 18 h, read-out: GI
Candida albicans [26] = test: Growth inhibition of Candida albicans ATCC 90028 at 0.0625 ug/ml incubated for 4 hrs at 35 degC by broth microdilution method relative to control; settings: ATCC 90028, 4 h, read-out: GI
Candida albicans [27] = test: Growth inhibition of Candida albicans ATCC 90028 at 0.0313 ug/ml incubated for 18 hrs at 35 degC by broth microdilution method relative to control; settings: ATCC 90028, 18 h, read-out: GI
Candida albicans [28] = test: Growth inhibition of Candida albicans ATCC 90028 at 0.0313 ug/ml incubated for 4 hrs at 35 degC by broth microdilution method relative to control; settings: ATCC 90028, 4 h, read-out: GI
Candida albicans [29] = test: Fungicidal activity against Candida albicans ATCC 90028 assessed as log reduction in cell viability at 16 ug/ml after 48 hrs at 35 degC
Outline: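 MFC assay on C. albicans ATCC 90028 following M27-A3, at the molar equivalent of 16 µg/mL. CFU of treated cells were compared with CFU of the untreated inoculum. Activity is given as lg R = lg CFU/mL control − lg CFU/mL treated, and lg R ≥3 was defined as fungicidal. Values are means of two independent experiments.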

SMILES: CC(Cn1cnc2c1c(=O)n(C)c(=O)n2C)OC(=O)Nc1ccccc1 (configuration not stated)
- viability at 25 µM (CCRF-CEM [1]): 78.9%
- viability at 50 µM (CCRF-CEM [2]): 73.1%
- viability at 100 µM (CCRF-CEM [3]): 53.5%
- viability at 200 µM (CCRF-CEM [4]): 38.5%
- viability at 25 µM (MCF7 [5]): 91.9%
- viability at 50 µM (MCF7 [6]): 83.6%
- viability at 100 µM (MCF7 [7]): 84.7%
- viability at 200 µM (MCF7 [8]): 81%
- inhibition of growth at 16 µg/mL (Candida albicans [9]): 100%
- inhibition of growth at 16 µg/mL (Candida albicans [10]): 99.1%
- inhibition of growth at 8 µg/mL (Candida albicans [11]): 99.9%
- inhibition of growth at 8 µg/mL (Candida albicans [12]): 99.2%
- inhibition of growth at 4 µg/mL (Candida albicans [13]): 99.7%
- inhibition of growth at 8 µg/mL (Candida albicans [14]): 99.2%
- inhibition of growth at 2 µg/mL (Candida albicans [15]): 100%
- inhibition of growth at 2 µg/mL (Candida albicans [16]): 99.4%
- inhibition of growth at 1 µg/mL (Candida albicans [17]): 99.9%
- inhibition of growth at 1 µg/mL (Candida albicans [18]): 99.3%
- inhibition of growth at 0.5 µg/mL (Candida albicans [19]): 100%
- inhibition of growth at 0.5 µg/mL (Candida albicans [20]): 99.2%
- inhibition of growth at 0.25 µg/mL (Candida albicans [21]): 100%
- inhibition of growth at 0.25 µg/mL (Candida albicans [22]): 99.2%
- inhibition of growth at 0.125 µg/mL (Candida albicans [23]): 100%
- inhibition of growth at 0.125 µg/mL (Candida albicans [24]): 99.3%
- inhibition of growth at 0.0625 µg/mL (Candida albicans [25]): 100%
- inhibition of growth at 0.0625 µg/mL (Candida albicans [26]): 99.3%
- inhibition of growth at 0.0313 µg/mL (Candida albicans [27]): 100%
- inhibition of growth at 0.0313 µg/mL (Candida albicans [28]): 99.4%
- log(activity) (Candida albicans [29]): 0.6

SMILES: CC(Cn1cnc2c1c(=O)n(C)c(=O)n2C)OC(=O)C(c1ccccc1)c1ccccc1 (configuration not stated)
- viability at 25 µM (CCRF-CEM [1]): 84.8%
- viability at 50 µM (CCRF-CEM [2]): 33.1%
- viability at 100 µM (CCRF-CEM [3]): 30.5%
- viability at 200 µM (CCRF-CEM [4]): 2.5%
- viability at 25 µM (MCF7 [5]): 89.5%
- viability at 50 µM (MCF7 [6]): 75.2%
- viability at 100 µM (MCF7 [7]): 67.3%
- viability at 200 µM (MCF7 [8]): 43.5%
- inhibition of growth at 16 µg/mL (Candida albicans [9]): 99.9%
- inhibition of growth at 16 µg/mL (Candida albicans [10]): 99.1%
- inhibition of growth at 8 µg/mL (Candida albicans [11]): 99.9%
- inhibition of growth at 8 µg/mL (Candida albicans [12]): 99.1%
- inhibition of growth at 4 µg/mL (Candida albicans [13]): 100%
- inhibition of growth at 8 µg/mL (Candida albicans [14]): 99.2%
- inhibition of growth at 2 µg/mL (Candida albicans [15]): 99.8%
- inhibition of growth at 2 µg/mL (Candida albicans [16]): 99.2%
- inhibition of growth at 1 µg/mL (Candida albicans [17]): 99.6%
- inhibition of growth at 1 µg/mL (Candida albicans [18]): 99.4%
- inhibition of growth at 0.5 µg/mL (Candida albicans [19]): 99.6%
- inhibition of growth at 0.5 µg/mL (Candida albicans [20]): 99.1%
- inhibition of growth at 0.25 µg/mL (Candida albicans [21]): 99.3%
- inhibition of growth at 0.25 µg/mL (Candida albicans [22]): 99.1%
- inhibition of growth at 0.125 µg/mL (Candida albicans [23]): 100%
- inhibition of growth at 0.125 µg/mL (Candida albicans [24]): 99.8%
- inhibition of growth at 0.0625 µg/mL (Candida albicans [25]): 100%
- inhibition of growth at 0.0625 µg/mL (Candida albicans [26]): 99.3%
- inhibition of growth at 0.0313 µg/mL (Candida albicans [27]): 100%
- inhibition of growth at 0.0313 µg/mL (Candida albicans [28]): 99.9%
- log(activity) (Candida albicans [29]): 0.1

SMILES: CC(Cn1cnc2c1c(=O)n(C)c(=O)n2C)OC(=O)Sc1ccccc1 (configuration not stated)
- viability at 25 µM (CCRF-CEM [1]): 53.9%
- viability at 50 µM (CCRF-CEM [2]): 37.1%
- viability at 100 µM (CCRF-CEM [3]): 14.5%
- viability at 200 µM (CCRF-CEM [4]): 0.5%
- viability at 25 µM (MCF7 [5]): 86.8%
- viability at 50 µM (MCF7 [6]): 81.9%
- viability at 100 µM (MCF7 [7]): 69.9%
- viability at 200 µM (MCF7 [8]): 43.1%
- inhibition of growth at 16 µg/mL (Candida albicans [9]): 99.8%
- inhibition of growth at 16 µg/mL (Candida albicans [10]): 99.5%
- inhibition of growth at 8 µg/mL (Candida albicans [11]): 100%
- inhibition of growth at 8 µg/mL (Candida albicans [12]): 99.2%
- inhibition of growth at 4 µg/mL (Candida albicans [13]): 99.8%
- inhibition of growth at 8 µg/mL (Candida albicans [14]): 99.5%
- inhibition of growth at 2 µg/mL (Candida albicans [15]): 100%
- inhibition of growth at 2 µg/mL (Candida albicans [16]): 99.3%
- inhibition of growth at 1 µg/mL (Candida albicans [17]): 99.9%
- inhibition of growth at 1 µg/mL (Candida albicans [18]): 99.5%
- inhibition of growth at 0.5 µg/mL (Candida albicans [19]): 99.9%
- inhibition of growth at 0.5 µg/mL (Candida albicans [20]): 99.4%
- inhibition of growth at 0.25 µg/mL (Candida albicans [21]): 100%
- inhibition of growth at 0.25 µg/mL (Candida albicans [22]): 99.5%
- inhibition of growth at 0.125 µg/mL (Candida albicans [23]): 99.5%
- inhibition of growth at 0.125 µg/mL (Candida albicans [24]): 99.1%
- inhibition of growth at 0.0625 µg/mL (Candida albicans [25]): 99.7%
- inhibition of growth at 0.0625 µg/mL (Candida albicans [26]): 99.1%
- inhibition of growth at 0.0313 µg/mL (Candida albicans [27]): 99.8%
- inhibition of growth at 0.0313 µg/mL (Candida albicans [28]): 99.3%
- log(activity) (Candida albicans [29]): 0.1
